High-throughput results (PubChem)
B2AR ag: beta2AR agonists driving receptor internalization, primary screen, cell-based, FAP fluorogen, flow cytometry; Beta-2 adrenergic receptor (Homo sapiens), P07550; Am2.2-beta2AR cells; response, % (concentration not given with the values); actives 0.43% (n = 340,000); AID 504454, 2011;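 active means response above a set limit, near 3 SD of response in nonfluorescent compounds, cut at about 42% in these data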
TAAR1 antagonist: human TAAR1 antagonists, primary screen, Fluo-8 calcium fluorescence, CHO RD-HGA16 cells; Trace amine-associated receptor 1 (Homo sapiens), Q96RJ0; antagonist; inhibition, % at 3 µM; actives 1.5% (n = 360,000); AID 624466, 2012;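 active means inhibition above a per-plate cutoff, the mean inhibition of test compounds on that plate plus 3 SD, cut at about 49% in these data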;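 further: 0% = DMSO plus EC80 beta-PEA response and 100% = DMSO alone without agonist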
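Test system: CHO RD-HGA16 cells bearing hTAAR1 | Reagent: β-PEA, EC80 | Compound dosing: 3 µM, single point | Schedule: Dye loading 75 min at 37 °C, then 30 min room temperature | Signal: Calcium fluorescence with Fluo-8 | Evaluation: Percent inhibition of PEA-evoked calcium signal, max/basal emission ratio | Control set: DMSO-only wells and EC80 β-PEA-stimulated wells | Repeats: Singlicate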
TAAR1 ag: human TAAR1 agonists, primary screen, Fluo-8 calcium fluorescence, CHO RD-HGA16 cells; actives 0.99% (n = 360,000); vehicle wells 0%, saturating PEA agonist 100%; Trace amine-associated receptor 1 (Homo sapiens), Q96RJ0; activation, % at 3 µM; AID 624467, 2012;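 active means activation above the mean activation of all test compounds in the run plus 3 SD, cut at about 38% in these data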
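System: CHO RD-HGA16 cells carrying human TAAR1 plus Gα16; Incubation: 17-24 h seeding, 75 min 37 °C dye, 30 min RT; Measured by: Fluo-8 fluorescence, 5 s baseline then 140 s kinetic read; Control set: DMSO and PEA EC100; Replication: single well for each compound.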
MC4R antagonist: MC4R antagonists of cAMP signaling, primary screen, cell-based, TR-FRET, antagonist arm of biased-ligand search | Melanocortin receptor 4 (Homo sapiens), P32245 | MC4R-expressing cells, MTII-stimulated cAMP, LANCE TR-FRET | inhibition, % at 6.5 µM | actives 0.48% (n = 360,000) | AID 540295, 2011;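 active means inhibition above its plate's cutoff, the mean of tested wells on that plate plus 3 SD, cut at about 29% in these data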;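 further: 0% = Melanotan II alone and 100% = Melanotan II plus saturating MCL0020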
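Material: human MC4R-expressing U2OS cells. Probe or stimulus: Melanotan II challenge. Dosing: 6.5 µM single dose. Times: 30-min compound, 1-h challenge, 1-h detection, room temperature. Technique: TR-FRET with Eu-cAMP and labeled anti-cAMP, 671 nm. Replication: singlicate.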
MC4R ag barr: MC4R agonists recruiting beta-arrestin, primary screen, cell-based, luminescence, agonist arm of biased-ligand search. Melanocortin receptor 4 (Homo sapiens), P32245. U2OS MC4R beta-arrestin complementation; percent of melanotan II response, DMSO zero. activation, % at 8.9 µM. actives 0.98% (n = 360,000). AID 540308, 2011;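 active means activation above a per-plate cutoff, the mean activation of sample wells on that plate plus 3 SD, cut at about 8% in these data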
m5-HT2A agonist: mouse Htr2a agonists via beta-arrestin recruitment, primary screen, cell-based, luminescence | CHO-K1 mHTR2A beta-arrestin complementation; percent of 30 µM serotonin response | activation, % at 7.6 µM | actives 0.66% (n = 360,000) | AID 624169, 2012;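 active means activation above a run cutoff, the mean activation of all tested compounds plus 3 SD, cut at about 14% in these data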;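 further: 0% = plate median of compound wells and 100% = 30 µM serotonin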
MC4R barr conf: MC4R beta-arrestin agonists, retest, confirmation, cell-based, luminescence, U2OS; shares compounds with MC4R ag barr; U2OS MC4R beta-arrestin recruitment; scaled DMSO 0%, Melanotan II 100%; activation, % at 8.9 µM; actives 31% (n = 2,400); AID 602192, 2012;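 active means mean activation across replicates above the hit cutoff set in the earlier primary screen, cut at about 8% in these data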
MOR DOR agonist: agonists of MOR-DOR heterodimerization, counter-screen for MC4R biased agonist project, cell-based, luminescence | shares compounds with MC4R ag barr | U2OS PathHunter beta-arrestin, beta-gal luminescence; percent of deltorphin B response, DMSO zero | activation, % at 9.2 µM | actives 5.8% (n = 2,400) | AID 602194, 2012;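 active means mean activation across replicates exceeds the hit threshold derived in the earlier primary screen, cut at about 18% in these data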;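 further: 100% = deltorphin B at 0.9 µM final and 0% = DMSO alone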
Target sequence (P35372 whole entry, looked up): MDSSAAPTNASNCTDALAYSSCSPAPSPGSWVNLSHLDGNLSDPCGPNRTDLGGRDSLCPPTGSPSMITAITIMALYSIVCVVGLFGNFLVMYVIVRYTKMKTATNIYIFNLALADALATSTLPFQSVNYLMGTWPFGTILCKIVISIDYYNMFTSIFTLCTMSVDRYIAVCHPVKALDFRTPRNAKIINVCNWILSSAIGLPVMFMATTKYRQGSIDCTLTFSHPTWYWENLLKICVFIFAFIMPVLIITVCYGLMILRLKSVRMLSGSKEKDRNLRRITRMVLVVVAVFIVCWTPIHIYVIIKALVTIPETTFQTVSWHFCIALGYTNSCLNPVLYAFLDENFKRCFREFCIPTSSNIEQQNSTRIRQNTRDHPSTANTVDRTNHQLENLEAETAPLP
Target sequence (P41143 whole entry, looked up): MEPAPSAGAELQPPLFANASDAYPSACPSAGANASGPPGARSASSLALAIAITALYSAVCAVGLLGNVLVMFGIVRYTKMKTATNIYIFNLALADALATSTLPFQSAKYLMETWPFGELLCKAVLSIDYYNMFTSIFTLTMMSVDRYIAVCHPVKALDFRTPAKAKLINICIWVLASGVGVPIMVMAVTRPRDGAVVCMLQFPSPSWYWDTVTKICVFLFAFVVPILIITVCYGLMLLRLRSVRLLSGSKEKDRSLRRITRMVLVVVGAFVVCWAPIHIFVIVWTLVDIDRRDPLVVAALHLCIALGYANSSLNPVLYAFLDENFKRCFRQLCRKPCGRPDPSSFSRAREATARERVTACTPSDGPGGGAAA
* = called active by the depositor; / = no result given. Rows were chosen to be rich in hits. Some 4.3% of all compounds tested hit in one or more screens of this group.

SMILES	B2AR ag	TAAR1 antagonist	TAAR1 ag	MC4R antagonist	MC4R ag barr	m5-HT2A agonist	MC4R barr conf	MOR DOR agonist
COc1cc(-c2nc(-c3ccc(NC(=O)c4ccc5c(c4)OCO5)cc3)no2)cc(OC)c1OC	16	9	12	10	23*	0	28*	24*
Cc1ccc(-c2cc(C(=O)N(C)Cc3cnn(C)c3C)c3cc(Br)ccc3n2)cc1	19	44	12	13	9.7*	1	2	3
CCN1C(=NCCc2cccs2)N[C@@H](c2cccs2)C(C(=O)OC)=C1C	9	/	/	-7	-1	-1	/	/
CC1=NOC(=O)/C1=C\c1ccc(-c2ccc(Cl)c(C(=O)O)c2)o1	10	9	11	-4	1	1	/	/
CC(C)(C)S(=O)N1Cc2cc(C(=O)O)nc(-c3cccc(-c4cc5ccccc5o4)c3)c2[C@H]1CCO (some centres undefined)	/	-8	1	/	/	3	/	/
CCOC(=O)c1ccc(S(=O)(=O)NC2CCC(C)CC2)cc1 (centres undefined)	14	22	0	1	11*	-3	1	7
CC(Sc1nnc2n1CCCCC2)C(=O)Nc1ccc(S(N)(=O)=O)cc1 (centres undefined)	-9	0	4	14	-1	-3	/	/
Cc1cccc(NC(=S)NC(=O)C(c2ccccc2)c2ccccc2)n1	-10	14	4	-13	33*	2	20*	7
COc1cc(/C=N/Nc2nc3ccccc3[nH]2)cc(OC)c1O	-44	-14	6	3	-3	-3	/	/
O=C(N/C=N/OCc1ccc(Cl)cc1Cl)NOCc1c(Cl)cccc1Cl	4	24	-2	-11	12*	-2	8	3
N#C/C(=C\c1cn(CC(=O)O)c2ccccc12)C(=O)NCc1ccccc1	3	-7	0	1	-2	-5	/	/
CC(=O)c1ccc(-c2cnc3c(NC=O)cc(-c4ccc(C(=O)NC5CC5)cc4)cn23)cc1	/	-11	4	17	11*	7	5	3
COC(=O)C1=C(C)N(C)C(=NCc2ccc3c(c2)OCO3)NC1c1ccc(C(F)(F)F)cc1 (centres undefined)	/	7	15	/	/	/	/	/
Cc1nc2c(OCCN3C(=O)c4ccccc4C3=O)cccn2c1N(C)C(=O)CCC1CCCC1	/	18	1	5	0	-2	/	/
COc1cccc(/C=C2/SC(=S)N(CCCC(=O)Nc3ccc(O)cc3)C2=O)c1	-2	-24	-1	-4	9.9*	3	20*	5
O=C(CSc1cc(Cl)ccc1Cl)NC1CCCc2ccccc21 (centres undefined)	2	19	2	4	13*	8	3	5
CC(C)CN(CC(C)C)CC(O)COc1ccc([N+](=O)[O-])cc1 (centres undefined)	5	-15	-2	10	10*	4	-1	7
COc1ccc(/C=N\NS(=O)(=O)c2ccc(Cl)cc2)cc1COc1ccccc1[N+](=O)[O-]	4	16	5	9	18*	-4	10*	6
CCOc1cc(N2CCOCC2)c(OCC)cc1NC(=O)C(NC(=O)c1c(F)cccc1F)C(C)C (centres undefined)	26	-11	16	-4	-1	-1	/	/
